According to ChEMBL document CHEMBL5352504, “PINK1-Dependent Mitophagy Inhibits Elevated Ubiquitin Phosphorylation Caused by Mitochondrial Damage” (J Med Chem, 2023):
Values belong to the compound of their own block, whether it stands above or below them. Calls of active or inactive are those of the source. No cut-off for these calls is given here.

Experiments:
[1] = biological target: Serine/threonine-protein kinase PINK1, mitochondrial (Homo sapiens) (UniProt Q9BXM7); assay: Activation of PINK1 in human HeLa cells transfected with Parkin assessed as increase in Parkin phosphorylation at serine 65 at 50 uM incubated for 1 hr by Western blot analysis; assay type: cell-based
Summary of the method: (§1)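 HeLa cells transfected with Parkin were exposed to 50 μM compound for 1 h, with 10 μM CCCP for 3 h as a control. Cells were then lysed and immunoblotted for pSer65 Parkin, total Parkin, OPA1 and GAPDH (loading control). Untreated transfected and untransfected cells were included. Blots are representative of three repeat experiments.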

[2] = biological target: Serine/threonine-protein kinase PINK1, mitochondrial (Homo sapiens) (UniProt Q9BXM7); assay: Activation of PINK1 in human HeLa cells transfected with Parkin assessed as prevention of OPA1 cleavage at 50 uM incubated for 1 hr by Western blot analysis; assay type: cell-based; summary of the method: as §1
HeLa [3] = assay: Inhibition of CCCP-induced ubiquitin phosphorylation at serine 65 residue in human HeLa cells transfected with YFP-Parkin at 50 uM preincubated for 24 hrs followed by CCCP stimulation and measured after 1 hr hr by Hoechst 33258 staining based immunofluorescence analysis; assay type: cell-based; conditions: time 25.0 hrs
Summary of the method: (§2)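 YFP-Parkin HeLa cells were pretreated with 50 μM compound for 24 h, then given 10 μM CCCP or niclosamide for 1 h. Cells were fixed in chilled 4% PFA, permeabilised with 0.1% Triton, blocked in BSA, then immunostained overnight at 4 °C for pSer65-Ub and TOM20 with Hoechst. YFP-Parkin was imaged by confocal microscopy (40× oil). pUb mitochondrial localisation was quantified from images.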

HeLa [4] = assay: Induction of mitophagy in human HeLa cells transfected with YFP-Parkin assessed as parkin localization in mitochondria at 50 uM preincubated for 24 hrs followed by CCCP stimulation and measured after 1 hr hr by Hoechst 33258 staining based immunofluorescence analysis; assay type: functional, cell-based; summary of the method: as §2
HeLa [5] = assay: Induction of mitophagy in human HeLa cells transfected with YFP-Parkin assessed as effect on mitochondrial fragmentation at 50 uM incubated for 24 hrs by Hoechst 33258 staining based immunofluorescence analysis; assay type: functional, cell-based
Summary of the method: (§3)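 YFP-Parkin-transfected HeLa cells were left untreated or exposed to 50 μM compound alone for 24 h. Cells were PFA-fixed, Triton-permeabilised and immunostained for pSer65-Ub and TOM20 with Hoechst. Confocal imaging assessed mitochondrial fragmentation, YFP-Parkin localisation and ubiquitin phosphorylation.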

HeLa [6] = assay: Induction of mitophagy in human HeLa cells transfected with YFP-Parkin assessed as effect on Parkin localization at 50 uM incubated for 24 hrs by Hoechst 33258 staining based immunofluorescence analysis; assay type: functional, cell-based; summary of the method: as §3
[7] = biological target: Serine/threonine-protein kinase PINK1, mitochondrial (Mus musculus) (UniProt Q99MQ3); assay: Activation of mouse PINK1 in mouse astrocytes assessed increase in ubiquitin serine 65 phosphorylation at 50 uM incubated for 24 hrs by ELISA analysis; assay type: cell-based; conditions: Astrocyte, filed as activator
Summary of the method: (§4)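 Primary cortical astrocytes came from postnatal day 3 C57BL/6J pups and were used at 70–90% confluence (7–10 days in vitro). Lysates (HEPES/NP-40 lysis, pellet resuspended in RIPA) went to pS65-Ub ELISA. Signal was normalised per μg protein (BCA); mean ± SEM, n = 8.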

HeLa [8] = assay: Induction of mitophagy in YFP-Parkin-transfected human HeLa cells assessed as effect on ubiquitin phosphorylation at 50 uM incubated for 24 hrs by Hoechst 33258 staining based immunofluorescence analysis; assay type: functional, cell-based; summary of the method: as §3
[9] = biological target: Serine/threonine-protein kinase PINK1, mitochondrial (Mus musculus) (UniProt Q99MQ3); assay: Activation of mouse PINK1 in mouse astrocytes assessed ubiquitin serine 65 phosphorylation at 50 uM preincubated for 24 hrs followed by valinomycin treatment for 5 hrs by ELISA; assay type: cell-based; conditions: Astrocyte, time 29.0 hrs; summary of the method: as §4
HeLa [10] = assay: Inhibition of ubiquitin phosphorylation in CCCP stimulated human HeLa cells overexpressing Parkin assessed as reduction in CCCP-induced ubiquitin phosphorylation at serine 65 at 50 uM preincubated for 24 hrs followed by CCCP stimulation for 3 hr by Western blot analysis; assay type: cell-based; conditions: time 27.0 hrs
Summary of the method: (§5)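 Parkin-transfected HeLa cells received 50 μM compound for 24 h. They were then either lysed directly or given 10 μM CCCP for 3 h before lysis. Lysates were immunoblotted for Ser65-phosphorylated ubiquitin, OPA1 cleavage and GAPDH. Untreated transfected and untransfected cells served as references.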

[11] = biological target: Serine/threonine-protein kinase PINK1, mitochondrial (Homo sapiens) (UniProt Q9BXM7); assay: Activation of human PINK1 in human HeLa cells overexpressing Parkin assessed as phosphorylation of ubiquitin at serine 65 at 50 uM and measured after 24 hr by Western blot analysis; assay type: cell-based; summary of the method: as §5
MEF [12] = assay: Induction of mitophagy in PINK1 knockout mouse immortalized MEF cells overexpressing HA-tagged Parkin assessed as increase in mitophagy at 5 uM incubated for 16 hrs by flow cytometry analysis; assay type: functional, cell-based
Summary of the method: (§6)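 Immortalised MEFs from PINK1 WT or KO mito-QC littermate embryos, overexpressing HA-Parkin, were treated for 16 h. Cells were trypsinised, fixed in 3.7% formaldehyde/200 mM HEPES pH 7.0 and analysed by flow cytometry (≥2 × 10^4 cells). Living cells were gated on scatter, and the untreated-condition gate was applied to all conditions. Percent cells undergoing mitophagy was taken from the GFP/mCherry ratio; n = 3, two-way ANOVA with Sidak test.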

MEF [13] = assay: Induction of mitophagy in wild-type PINK1 harboring mouse immortalized MEF cells overexpressing HA-tagged Parkin assessed as increase in mitophagy at 5 uM incubated for 16 hrs by flow cytometry analysis; assay type: functional, cell-based; summary of the method: as §6
[14] = biological target: T1, Serine/threonine-protein kinase Pink1, mitochondrial (Tribolium castaneum) (UniProt D6WMX4); assay: Inhibition of recombinant Tribolium castaneum PINK1 using human Parkin as substrate assessed as substrate phosphorylation upto 100 uM
T1 sequence (whole entry): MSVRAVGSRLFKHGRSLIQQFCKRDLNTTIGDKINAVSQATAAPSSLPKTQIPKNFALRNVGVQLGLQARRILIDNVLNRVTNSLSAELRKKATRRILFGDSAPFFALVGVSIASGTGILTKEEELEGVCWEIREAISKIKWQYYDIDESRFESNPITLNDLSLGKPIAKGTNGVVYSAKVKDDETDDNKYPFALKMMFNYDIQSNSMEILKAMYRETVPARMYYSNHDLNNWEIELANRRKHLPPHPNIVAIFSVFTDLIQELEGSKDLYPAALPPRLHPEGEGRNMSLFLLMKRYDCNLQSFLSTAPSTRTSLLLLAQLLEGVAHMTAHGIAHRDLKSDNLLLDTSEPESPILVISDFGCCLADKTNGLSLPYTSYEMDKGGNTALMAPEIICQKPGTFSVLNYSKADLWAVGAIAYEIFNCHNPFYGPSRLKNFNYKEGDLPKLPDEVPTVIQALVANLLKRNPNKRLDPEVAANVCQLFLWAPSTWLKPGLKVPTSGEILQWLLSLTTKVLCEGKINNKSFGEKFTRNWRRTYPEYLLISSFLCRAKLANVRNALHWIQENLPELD

[15] = biological target: T1, Serine/threonine-protein kinase Pink1, mitochondrial (Tribolium castaneum); assay: Inhibition of recombinant Tribolium castaneum PINK1 using human ubiquitin as substrate assessed as substrate phosphorylation upto 100 uM

Serine/threonine-protein kinase PINK1, mitochondrial (Mus musculus), sequence (Q99MQ3 whole entry): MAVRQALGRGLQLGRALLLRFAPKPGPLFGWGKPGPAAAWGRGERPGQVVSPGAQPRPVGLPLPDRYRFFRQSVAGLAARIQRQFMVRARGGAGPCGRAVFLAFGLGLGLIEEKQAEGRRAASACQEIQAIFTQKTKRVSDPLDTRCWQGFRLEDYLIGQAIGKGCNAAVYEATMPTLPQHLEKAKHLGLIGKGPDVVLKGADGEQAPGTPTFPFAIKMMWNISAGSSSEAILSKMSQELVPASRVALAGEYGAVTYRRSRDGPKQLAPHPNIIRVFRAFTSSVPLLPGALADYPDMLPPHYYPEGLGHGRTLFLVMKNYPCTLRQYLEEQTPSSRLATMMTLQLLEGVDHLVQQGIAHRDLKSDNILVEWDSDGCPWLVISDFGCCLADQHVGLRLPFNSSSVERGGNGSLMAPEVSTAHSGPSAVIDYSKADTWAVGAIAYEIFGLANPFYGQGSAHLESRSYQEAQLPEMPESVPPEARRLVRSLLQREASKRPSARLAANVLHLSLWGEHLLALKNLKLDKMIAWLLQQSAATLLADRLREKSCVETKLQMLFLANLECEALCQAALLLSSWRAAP
Serine/threonine-protein kinase PINK1, mitochondrial (Homo sapiens), sequence (Q9BXM7 whole entry): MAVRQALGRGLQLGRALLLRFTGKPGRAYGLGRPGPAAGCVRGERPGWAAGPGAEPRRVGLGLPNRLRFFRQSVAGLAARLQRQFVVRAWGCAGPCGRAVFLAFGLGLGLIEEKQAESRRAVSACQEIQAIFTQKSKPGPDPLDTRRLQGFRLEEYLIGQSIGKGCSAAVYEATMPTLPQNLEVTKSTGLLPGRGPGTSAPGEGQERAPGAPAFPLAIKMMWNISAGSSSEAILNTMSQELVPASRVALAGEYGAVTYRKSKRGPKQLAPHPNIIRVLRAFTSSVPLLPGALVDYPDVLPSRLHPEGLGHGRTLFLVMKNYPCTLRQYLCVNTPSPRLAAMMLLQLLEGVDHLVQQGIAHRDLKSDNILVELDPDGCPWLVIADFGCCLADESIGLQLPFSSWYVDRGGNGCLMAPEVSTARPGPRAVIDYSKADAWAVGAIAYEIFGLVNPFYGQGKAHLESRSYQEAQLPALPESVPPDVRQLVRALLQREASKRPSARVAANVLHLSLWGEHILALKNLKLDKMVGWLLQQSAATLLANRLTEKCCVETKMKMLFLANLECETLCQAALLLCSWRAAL

- Activity [1]: inactive
SMILES: CC(C)Nc1ncnc2[nH]cnc12

- Activity [1]: inactive
SMILES: c1nc(NC2CCCC2)c2nc[nH]c2n1

- Activity [1]: inactive
SMILES: CNc1ncnc2[nH]cnc12

Second part, the compound before the results:

SMILES: CC(C)Nc1ncnc2c1ncn2[C@@H]1O[C@H](CO)[C@@H](O)[C@H]1O
- Activity ([1]; filed as activator): Active
- Activity [2]: inactive

SMILES: CNc1ncnc2c1ncn2[C@@H]1O[C@H](CO)[C@@H](O)[C@H]1O
- inhibition (HeLa [3]): inactive
- Activity (HeLa [4]): inactive
- Activity (HeLa [5]): inactive
- Activity ([1]; filed as activator): Active
- Activity [2]: inactive
- Activity (HeLa [6]): inactive
- Activity [7]: Active
- Activity (HeLa [8]): inactive
- Activity [9]: inactive

SMILES: O=P(O)(O)OP(=O)(O)OP(=O)(O)OC[C@H]1O[C@@H](n2cnc3c(NCc4ccco4)ncnc32)[C@H](O)[C@@H]1O
- inhibition (HeLa [10]): inactive
- Activity [11]: inactive

SMILES: OC[C@H]1O[C@@H](n2cnc3c(NCCc4ccc(O)cc4)ncnc32)[C@H](O)[C@@H]1O
- Activity ([1]; filed as activator): Active
- Activity [2]: inactive

SMILES: OC[C@H]1O[C@@H](n2cnc3c(NC4CCCC4)ncnc32)[C@H](O)[C@@H]1O
- Activity ([1]; filed as activator): Active
- Activity [2]: inactive

SMILES: OC[C@H]1O[C@@H](n2cnc3c(NCc4ccccc4)ncnc32)[C@H](O)[C@@H]1O
- Activity (MEF [12]): inactive
- inhibition (HeLa [3]): Active
- Activity (HeLa [4]): Active
- Activity (HeLa [5]): inactive
- Activity ([1]; filed as activator): Active
- Activity [2]: inactive
- Activity (MEF [13]): Active
- inhibition [14]: inactive
- Activity (HeLa [6]): inactive
- Activity [7]: Active
- inhibition [15]: inactive
- Activity (HeLa [8]): inactive
- Activity [9]: inactive
